Consider one molecule from ChEMBL document CHEMBL1759890, “3,5-Disubstituted-indole-7-carboxamides: the discovery of a novel series of potent, selective inhibitors of IKK-β” (Bioorg Med Chem Lett, 2011).

pIC50: −log10 of the molar value.

The target in experiment [1] is T1, Inhibitor of nuclear factor kappa-B kinase subunit beta (Homo sapiens, UniProt O14920).
T1 sequence (O14920 whole entry): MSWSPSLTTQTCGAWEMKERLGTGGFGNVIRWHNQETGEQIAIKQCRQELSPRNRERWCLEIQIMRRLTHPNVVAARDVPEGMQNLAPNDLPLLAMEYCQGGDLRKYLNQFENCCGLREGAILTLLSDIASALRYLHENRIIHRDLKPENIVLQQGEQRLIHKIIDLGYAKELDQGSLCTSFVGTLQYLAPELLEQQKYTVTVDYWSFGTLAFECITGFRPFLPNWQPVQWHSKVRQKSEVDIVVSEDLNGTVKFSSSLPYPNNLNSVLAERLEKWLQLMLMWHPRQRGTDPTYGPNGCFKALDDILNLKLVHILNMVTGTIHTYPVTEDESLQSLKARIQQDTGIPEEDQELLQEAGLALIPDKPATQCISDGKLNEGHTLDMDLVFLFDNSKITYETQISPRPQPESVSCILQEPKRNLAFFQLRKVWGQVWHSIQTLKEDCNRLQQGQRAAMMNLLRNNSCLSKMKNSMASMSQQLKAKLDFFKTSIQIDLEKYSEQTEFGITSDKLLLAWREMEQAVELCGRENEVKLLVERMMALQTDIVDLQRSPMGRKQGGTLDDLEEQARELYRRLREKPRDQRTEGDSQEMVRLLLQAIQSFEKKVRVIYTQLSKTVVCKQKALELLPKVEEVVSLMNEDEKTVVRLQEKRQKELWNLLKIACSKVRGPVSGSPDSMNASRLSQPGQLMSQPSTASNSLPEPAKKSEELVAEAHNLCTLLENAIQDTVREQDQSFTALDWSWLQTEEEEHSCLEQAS
Nature of the experiment: Inhibition of IKK-beta.

For another experiment, the system named is PBMC. Nature of the experiment: Antiinflammatory activity in human PBMC assessed as inhibition of LPS-induced TNF-alpha production. Format: functional, cell-based. In a few lines:
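Human peripheral blood mononuclear cells stimulated with LPS. Read-out is inhibition of TNF-α production, reported as pIC50.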

In experiment [2] the target is Tyrosine-protein kinase BTK (Homo sapiens, UniProt Q06187). The experiment is described as follows: Inhibition of BTK.
In experiment [3] the target is T2, Inhibitor of nuclear factor kappa-B kinase subunit epsilon (Homo sapiens, UniProt Q14164).
T2 sequence (Q14164 whole entry): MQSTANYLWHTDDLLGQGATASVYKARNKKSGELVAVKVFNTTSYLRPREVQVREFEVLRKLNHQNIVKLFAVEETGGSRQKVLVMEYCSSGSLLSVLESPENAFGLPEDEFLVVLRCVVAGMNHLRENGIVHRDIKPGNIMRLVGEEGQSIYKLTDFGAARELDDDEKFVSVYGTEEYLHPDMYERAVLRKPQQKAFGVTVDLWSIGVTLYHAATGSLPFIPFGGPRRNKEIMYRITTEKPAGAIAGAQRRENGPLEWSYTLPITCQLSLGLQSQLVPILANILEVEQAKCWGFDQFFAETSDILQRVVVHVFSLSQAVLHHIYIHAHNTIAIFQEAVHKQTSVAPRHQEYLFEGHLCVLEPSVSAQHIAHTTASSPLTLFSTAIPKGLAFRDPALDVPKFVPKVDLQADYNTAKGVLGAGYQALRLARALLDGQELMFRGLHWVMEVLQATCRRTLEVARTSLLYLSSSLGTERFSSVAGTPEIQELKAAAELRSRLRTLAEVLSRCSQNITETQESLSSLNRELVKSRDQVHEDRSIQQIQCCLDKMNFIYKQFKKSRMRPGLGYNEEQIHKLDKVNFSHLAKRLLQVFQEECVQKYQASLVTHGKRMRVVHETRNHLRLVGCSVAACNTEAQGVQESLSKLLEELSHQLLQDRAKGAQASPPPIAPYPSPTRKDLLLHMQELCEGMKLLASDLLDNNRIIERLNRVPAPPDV
Nature of the experiment: Inhibition of IKK-epsilon.

The next experiment deals with T3, Aurora kinase A (Homo sapiens, UniProt O14965).
T3 sequence (O14965 whole entry): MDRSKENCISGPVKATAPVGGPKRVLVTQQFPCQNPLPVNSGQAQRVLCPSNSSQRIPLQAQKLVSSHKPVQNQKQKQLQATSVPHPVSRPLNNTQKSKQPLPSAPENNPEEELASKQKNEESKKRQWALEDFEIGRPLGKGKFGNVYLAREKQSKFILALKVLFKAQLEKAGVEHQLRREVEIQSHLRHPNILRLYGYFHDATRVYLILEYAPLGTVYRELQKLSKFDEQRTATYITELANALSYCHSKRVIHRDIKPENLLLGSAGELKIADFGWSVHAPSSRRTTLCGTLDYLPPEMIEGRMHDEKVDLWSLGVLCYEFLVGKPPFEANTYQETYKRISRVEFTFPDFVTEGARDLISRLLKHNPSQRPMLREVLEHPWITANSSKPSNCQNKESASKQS
Nature of the experiment: Inhibition of Aurora A kinase.

Experiment [4] has as its target T1, Inhibitor of nuclear factor kappa-B kinase subunit beta. The experiment is described as follows: Inhibition of IKK-beta in human A549 cells assessed as TNF-alpha-induced Nuclear factor-kappa-B nuclear translocation.

Chain of Tyrosine-protein kinase BTK (Q06187 whole entry): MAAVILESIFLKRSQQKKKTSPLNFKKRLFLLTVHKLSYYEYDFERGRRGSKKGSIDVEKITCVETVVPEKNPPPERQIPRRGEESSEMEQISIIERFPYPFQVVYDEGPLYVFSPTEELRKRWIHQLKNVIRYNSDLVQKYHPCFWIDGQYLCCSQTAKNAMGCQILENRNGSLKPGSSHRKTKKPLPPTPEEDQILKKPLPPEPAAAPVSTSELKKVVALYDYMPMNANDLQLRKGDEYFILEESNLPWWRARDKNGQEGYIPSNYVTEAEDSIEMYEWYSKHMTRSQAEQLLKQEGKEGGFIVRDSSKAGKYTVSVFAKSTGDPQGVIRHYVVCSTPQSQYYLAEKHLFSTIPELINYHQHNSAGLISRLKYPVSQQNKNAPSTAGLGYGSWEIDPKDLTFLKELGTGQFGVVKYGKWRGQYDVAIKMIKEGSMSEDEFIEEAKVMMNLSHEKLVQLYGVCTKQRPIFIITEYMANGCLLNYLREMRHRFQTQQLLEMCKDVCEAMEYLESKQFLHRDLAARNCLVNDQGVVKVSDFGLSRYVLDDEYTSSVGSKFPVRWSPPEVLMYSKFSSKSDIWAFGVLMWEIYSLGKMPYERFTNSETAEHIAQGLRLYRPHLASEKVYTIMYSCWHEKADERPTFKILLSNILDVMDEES

As to `CCCS(=O)(=O)N1CCC(c2c[nH]c3c(C(N)=O)cc(-c4ccccc4)cc23)CC1`, the pIC50 (commonly the IC50 on a negative log10 scale, so that one unit is a factor of ten) in experiment [1] is 7.90; in the experiment on PBMC, 6.20; in experiment [2], 5.80; in experiment [3], < 5.50; against Aurora kinase A, 5.90; in experiment [4], 6.80.
